Most compounds without a hit are left out; they make up all but 0.63% or so of the library.
TRPML3 agonist = human TRPML3 channel agonists, primary screen, cell-based, HEK293 TRPML3-YFP, Fluo-8 calcium fluorescence, 3 µM. Mucolipin-3 (Homo sapiens), Q8TDD5. 100% = the carbachol control signal. activation, % at 3 µM. 220,000 tested, 0.29% active. AID 1448, 2008;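 active = activation above its plate's cutoff, the mean activation of the plate's test wells plus 3 SD, cut at about 12% in these data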;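 note: 0% = DMSO only wells and 100% = carbachol wells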
Target sequence (Q8TDD5 whole entry, looked up): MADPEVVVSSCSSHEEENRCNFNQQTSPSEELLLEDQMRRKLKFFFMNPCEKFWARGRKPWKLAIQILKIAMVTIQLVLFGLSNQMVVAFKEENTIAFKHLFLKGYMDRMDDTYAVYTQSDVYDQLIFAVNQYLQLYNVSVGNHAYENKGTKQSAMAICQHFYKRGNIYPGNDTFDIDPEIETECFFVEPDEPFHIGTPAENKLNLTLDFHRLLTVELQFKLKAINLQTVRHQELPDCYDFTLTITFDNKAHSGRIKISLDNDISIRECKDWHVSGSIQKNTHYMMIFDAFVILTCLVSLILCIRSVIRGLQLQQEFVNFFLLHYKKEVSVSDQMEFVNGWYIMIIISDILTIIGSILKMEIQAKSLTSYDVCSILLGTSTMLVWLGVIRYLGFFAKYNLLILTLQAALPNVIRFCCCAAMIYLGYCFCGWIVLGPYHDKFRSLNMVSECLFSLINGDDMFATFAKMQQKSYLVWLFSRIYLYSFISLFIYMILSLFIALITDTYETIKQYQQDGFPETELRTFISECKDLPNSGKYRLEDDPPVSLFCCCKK
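Test system – HEK293 line with stable expression of human TRPML3-YFP channel · Control set – carbachol 87 µM final as high control (100%), DMSO as low control (0%) · Signal – Fluo-8 calcium dye fluorescence, ex 470-495, em 515-575 nm · Incubation – 1-h 37 °C dye load, 5-s basal, 120-s post-compound reads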
IDE act = human IDE activators in live cells, primary screen, fluorescence polarization, HEK cells, FAbeta-B substrate; Insulin-degrading enzyme (Homo sapiens), P14735; FAbeta-B cleavage; 0% vehicle, 100% cell-free pure enzyme wells; activation, % at 5.96 µM; 340,000 tested, 0.073% active; AID 493087, 2011;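 active = activation above the mean of all tested compounds plus 3 SD, set per screening campaign, cut at about 17% in these data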
zfTRPN1 agonist = zebrafish TRPN1 channel agonists, primary screen, cell-based, HEK293, calcium fluorescence; AID 1424, 2008; HEK293 zebrafish TRPN1-YFP, Fluo-8 calcium fluorescence; 100% = response to 87 µM carbachol; activation, % at 3 µM; transient receptor potential cation channel N1 (TRPN1/NompC), Danio rerio; 220,000 tested, 0.18% active;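 active = activation above its plate's cutoff, the mean activation of test wells on that plate plus 3 SD, cut at about 19% in these data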;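 note: 0% = DMSO alone and 100% = 87 µM carbachol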
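System: zebrafish TRPN1-YFP in HEK293 cells / Dosing: 3 µM single point / Timing: dye loading 1 h at 37 °C, then 30 min room temperature / Signal: Fluo-8 calcium fluorescence, excitation 470-495 nm, emission 515-575 nm / Read-out basis: percent activation from peak over basal fluorescence ratio, control-normalized / Control set: high carbachol 87 µM, low DMSO alone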
IDE inh = human IDE inhibitors in live cells, primary screen, fluorescence polarization, HEK cells, FAbetaB substrate | FAbetaB cleavage | inhibition, % at 5.59 µM | 320,000 tested, 0.41% active;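 active = percent inhibition above the average of all tested compounds plus 3 SD, set per screening campaign, cut at about 16% in these data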;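 note: IDE supplied by intact live HEK cells; FP after avidin binding of uncleaved biotin substrate so inhibition keeps polarization high; 0% = DMSO wells and 100% = 60 µM reference IDE inhibitor Ii1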
TRPN1 counter = zebrafish TRPN1 channel agonists, counter-screen for TRPML3 agonist project, cell-based, HEK293 TRPN1-YFP, Fluo-8 calcium | activation, % at 3 µM | Fluo-8 calcium fluorescence; scaled: carbachol wells 100%, DMSO wells 0% | 310 tested, 10% active | shares compounds with TRPML3 agonist | AID 1525, 2009;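 active = mean activation over replicates above a set limit taken from the earlier TRPN1 channel primary screen, cut at about 19% in these data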;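 note: 100% = carbachol and 0% = 0.3% DMSO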
TRPML3 ag conf = human TRPML3 channel agonists, confirmation, cell-based, HEK293 TRPML3-YFP, Fluo-8 calcium, triplicate; shares compounds with TRPML3 agonist; activation, % at 3 µM; AID 1526, 2009; 310 tested, 80% active; Fluo-8 calcium fluorescence; 100% set by carbachol, 0% by DMSO;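 active = activation above a set limit derived from the earlier primary screen, cut at about 12% in these data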
IDE inh confirm = human IDE inhibitors in live cells, confirmation, fluorescence polarization, HEK cells, FAbetaB substrate | AID 435028, 2010 | FAbetaB cleavage | shares compounds with IDE inh | inhibition, % at 5.59 µM | 1,200 tested, 51% active;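 active = mean inhibition across triplicate wells above the cutoff set by the earlier primary insulin-degrading enzyme screen, cut at about 16% in these data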;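 note: 0% = DMSO wells and 100% = 60 µM reference IDE inhibitor Ii1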
HEK cytotox = cytotoxicity in HEK cells, cytotoxicity control for IDE inhibitor project, cell-based, luminescence; HEK293 cytotoxicity, ATP luminescence; 1,200 tested, 28% active; inhibition, % at 5.59 µM; AID 449730, 2010; shares compounds with IDE inh; in the data active = inhibition above about 22%;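 note: 0% = vehicle wells and 100% = reference cytotoxic drug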
The depositor's hits bear a star; . = no result shown.

SMILES	TRPML3 agonist	IDE act	zfTRPN1 agonist	IDE inh	others
O=c1[nH]c(=O)n(-c2ccccc2)c(O)c1/C=C/C=Nc1ccccc1	3	-26	5	34*	IDE inh confirm=35*;HEK cytotox=3
COc1ccc(CN2Cc3cnnn3-c3ccccc3C2C)cc1 (stereo not drawn)	.	1	.	.
CC(C)COC(=O)c1ccccc1C(=O)OCC(C)C	.	1	.	-5
O=C1NC(=O)N(c2ccccc2)C(=O)/C1=C/c1ccc(Sc2ccccc2)o1	2	-10	2	3
CCOC(=O)c1c(C)n(Cc2ccccc2)c2ccc(OCC(O)Cn3nc(C)nc3C)cc12 (stereo not drawn)	-1	-10	-1	15
COC(=O)C(O)(c1ccc(NC(=S)NC(=O)c2ccc(Cl)cc2Cl)c(C)c1)C(F)(F)F (stereo not drawn)	4	6	19	0
c1ccc2c(c1)[IH]c1ccccc1-2	.	-3	.	.
CCOC(=O)c1c(N)n(Cc2ccco2)c2nc3ccccc3nc12	15*	-10	4	6	TRPN1 counter=4;TRPML3 ag conf=2
CCCC1(CCO)C(=O)NC(=S)NC1=O	.	0	.	.
O=C1NC(=O)N(c2cccc(Cl)c2)C(=O)/C1=C\c1ccc(Sc2nc3ccccc3[nH]2)o1	14*	-33	20*	26*	IDE inh confirm=15;HEK cytotox=10
CC(C)(C#CCCCCC#CC(C)(C)[N+](C)(C)C)[N+](C)(C)C	1	.	2	4
CC(=O)OCC[N+](C)(C)C	100*	6	75*	-3
O=C(CCN1CC1)OCCOC(=O)CCN1CC1	.	2	.	.
C=CCn1c(O)c(/C=C/C=Nc2ccccc2)c(=O)[nH]c1=O	2	-1	0	18*	IDE inh confirm=11;HEK cytotox=6
O=c1c2ccccc2nc(/C=C/c2ccc(O)cc2)n1-c1cccc(O)c1	0	-148	0	83*
CC1=NCCc2c1[nH]c1cc(O)ccc21	.	66*	.	-28
CC1OC(C[N+](C)(C)C)CC1O (stereo not drawn)	.	6	.	-1
CN1C(=O)NC(=O)C2(CCCC2)C1=O	.	1	.	.
Cc1ccc(N/N=C/c2c(O)n(-c3ccccc3)c(=O)[nH]c2=O)cc1	0	-2	1	-2
C[C@H]1OC[C@@H](C[N+](C)(C)C)O1	99*	1	71*	0
COc1ccc(C(=O)O)cc1OC	.	4	.	.
COc1ccc(CNCCc2ccc3c(c2)OCO3)cc1Br	.	6	.	0
COc1cc2c(c(OC)c1OC)-c1ccc(SC)c(=O)cc1C(NC(C)=O)CC2 (stereo not drawn)	.	0	.	.
O=C(O)c1cc[c]([Hg][Cl])cc1	.	-61	.	96*
COC(=O)C1=C(c2ccc(OC)c(OC)c2)C[C@@H]2CC[C@H]1N2C(=O)NCC1CC1	.	5	.	0
SMILES	TRPML3 agonist	IDE act	zfTRPN1 agonist	IDE inh	others
CCc1nnc(NS(=O)(=O)c2ccc(N=Cc3c(O)n(-c4ccc(Cl)cc4)c(=O)[nH]c3=O)cc2)s1	1	50*	0	2
Cc1ccc(-n2c(O)c(/C=C/C=Nc3ccccc3)c(=O)[nH]c2=O)cc1	2	-29	2	21*	IDE inh confirm=30*;HEK cytotox=3
N#CC(C#N)=NNc1ccc(-n2ccc(C(F)(F)F)n2)cc1	23*	1	27*	1
CCN(CC)c1ccc(/C=C2\C(=O)NC(=S)N(c3ccc(OC)cc3OC)C2=O)o1	.	-33	.	33*	IDE inh confirm=36*;HEK cytotox=4
CCOC(=O)C1CCCN(c2ccc([N+](=O)[O-])c3nonc23)C1 (stereo not drawn)	113*	-91	291*	.
O=C(CCCN1CCC2(CC1)C(=O)NCN2c1ccccc1)c1ccc(F)cc1	50*	-2	53*	-3
COc1cc(/C=C/[N+](=O)[O-])ccc1O	2	-1	0	-1
CCOC(=O)c1c(C)n(Cc2ccccc2)c2ccc(OCC(O)CNC(C)(C)C)cc12 (stereo not drawn)	.	-19	.	38*	IDE inh confirm=19*;HEK cytotox=18
Cc1cc(C)n(-c2ccc(NN=C(C#N)C#N)cc2)n1	18*	9	32*	6
CC(C)[C@H]1C(=O)O[C@H](C(C)C)C(=O)N(C)[C@@H](C(C)C)C(=O)O[C@H](C(C)C)C(=O)N(C)[C@@H](C(C)C)C(=O)O[C@H](C(C)C)C(=O)N1C	20*	2	36*	-2
O=C1NC(=O)N(c2ccccc2F)C(=O)/C1=C/c1ccc(Sc2nc3ccccc3[nH]2)o1	46*	-44	43*	34*
O=c1c2ccccc2nc(/C=C/c2ccc3c(c2)OCO3)n1-c1cccc(O)c1	1	6	0	4
COc1ccc(-n2c(O)c(/C=C/C=Nc3ccccc3)c(=O)[nH]c2=O)cc1	27*	-192	43*	159*	IDE inh confirm=51*;HEK cytotox=1
O=C(Cc1ccccc1F)N1CCN(CC(=O)N2CCCC2)CC1	.	-5	.	2
CCN(CC)c1ccc(C=C2C(=O)N(C)C(=S)N(C)C2=O)o1	4	-15	5	12
CCOC(=O)C(O)(c1ccc(NC(=S)NC(=O)c2ccc(Cl)cc2Cl)c(C)c1)C(F)(F)F (stereo not drawn)	12*	-2	22*	4
CCN(CC)c1ccc(/C=C/[N+](=O)[O-])cc1	36*	-74	47*	6
CCN(CC)c1ccc(/C=C2\C(=O)NC(=S)N(C)C2=O)o1	3	-25	14	26*	IDE inh confirm=29*;HEK cytotox=14
CC(CC(C)(C)N1CC1)=NO	.	0	.	.
O=c1[nH]c(=O)n(C2CCCCC2)c(O)c1/C=C/C=Nc1ccccc1	4	-40	6	21*	IDE inh confirm=42*;HEK cytotox=8
COC(=O)C1=C(c2c(C)noc2C)C[C@@H]2CC[C@H]1N2C(=O)NCCNC(C)=O	.	0	.	7
CC1CCCN(c2ccc(C(=O)N3CCC4(CC3)OCCO4)cc2[N+](=O)[O-])C1 (stereo not drawn)	0	6	-1	-4

Screening data as filed in PubChem BioAssay.
